Measured values published in ChEMBL document CHEMBL1142384, “Gamma-carboline derivatives with anti-bovine viral diarrhea virus (BVDV) activity” (Bioorg Med Chem, 2008).

What was measured:
[1] = Cytotoxicity against mock-infected MDBK cells by LDH method; format: cell-based, Bos taurus; conditions: cattle
Procedure, shortened: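 Mock-infected MDBK cells (1 × 10^4 cells/well) incubated at 37 °C with various compound concentrations for 3 days. Viability measured by the LDH method.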

[2] = system: Bovine viral diarrhea virus 1; experiment: Antiviral activity against BVDV infected in MDBK cells assessed as reduction in viral induced cell destruction by MTT assay; format: functional, organism-based; conditions: Bovine viral diarrhea virus isolates and strains
Procedure, shortened: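 BVDV (Nose strain) infected MDBK cells (1 × 10^4 cells/well) at multiplicity of infection 0.01. Cells incubated at 37 °C with various compound concentrations for 3 days. Viability of infected cells read by MTT.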

[3] = Selectivity index, ratio of CC50 for MDBK cells to EC50 for BVDV infected in MDBK cells; format: functional
Procedure, shortened: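 MDBK cells (1 × 10^4/well) were infected with BVDV Nose strain at MOI 0.01, or mock-infected, and held at 37 °C with various compound concentrations for 3 days. EC50 was taken from the reduction of virus-induced cell destruction, measured as MTT viability of infected cells. CC50 was taken from the reduction of viable cell number, measured by LDH in mock-infected cells. SI = CC50/EC50.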

HL-60 = experiment: Growth inhibition of human HL60 cells; format: functional, cell-based

Question: For `CC(C)n1c2ccccc2c2cnccc21`, which CC50 [1] is on record?
Answer: 30 µM

Question: And the EC50 [2]?
Answer: 11 µM

Question: Which results are given for `CCCCCCn1c2ccccc2c2cnccc21`?
Answer: CC50 [1]: 7.4 µM; EC50 [2]: > 7.4 µM

Question: For `c1ccc2c(c1)Cc1ccccc1-2` [FLUORENE], which CC50 [1] is on record?
Answer: > 100 µM

Question: And the EC50 [2]?
Answer: 71 µM

Question: Which “Ratio CC50/EC50” value [3] does the source give for `Cn1ccc2nc3ccccc3c-2c1` here?
Answer: 15.1

Question: What about the CC50 [1] of the same molecule?
Answer: 65 µM

Question: What about the EC50 [2] of the same molecule?
Answer: 4.3 µM

Question: What does the source list for `Cn1c2ccccc2c2cnccc21`?
Answer: Ratio CC50/EC50 [3]: 111.5; CC50 [1]: 29 µM; EC50 [2]: 0.26 µM

Question: For `c1ccc2c(c1)[nH]c1ccccc12` [CARBAZOLE], which CC50 [1] is on record?
Answer: > 100 µM

Question: What about the EC50 [2] of the same molecule?
Answer: 64 µM

Question: Which “Ratio CC50/EC50” value [3] does the source give for `Cc1ccc2c(c1)[nH]c1ccncc12` here?
Answer: 21.8

Question: And the CC50 [1]?
Answer: 24 µM

Question: What about the EC50 [2] of the same molecule?
Answer: 1.1 µM

Question: For `Cc1cccc2c1[nH]c1ccncc12`, which “Ratio CC50/EC50” value [3] is on record?
Answer: 14.1

Question: And the CC50 [1]?
Answer: 24 µM

Question: And the EC50 [2]?
Answer: 1.7 µM

Question: Which results are given for `c1ccc2c(c1)[nH]c1ncccc12`?
Answer: CC50 [1]: > 100 µM; EC50 [2]: 93 µM

Question: Which CC50 [1] does the source give for `c1ccc2c(c1)[nH]c1cnccc12` [NORHARMANE] here?
Answer: 78 µM

Question: And the EC50 [2]?
Answer: 8.8 µM

Question: For `Cc1cccc2[nH]c3ccncc3c12`, which “Ratio CC50/EC50” value [3] is on record?
Answer: 13.3

Question: What about the CC50 [1] of the same molecule?
Answer: 16 µM

Question: What about the EC50 [2] of the same molecule?
Answer: 1.2 µM

Question: For `c1ccc(Cn2c3ccccc3c3cnccc32)cc1`, which CC50 [1] is on record?
Answer: 11 µM

Question: What about the EC50 [2] of the same molecule?
Answer: 8.7 µM

Question: Which CC50 [1] does the source give for `CCCn1c2ccccc2c2cnccc21` here?
Answer: 26 µM

Question: What about the EC50 [2] of the same molecule?
Answer: 8.2 µM

Question: For `Cc1cc2[nH]c3ccccc3c2cn1`, which “Ratio CC50/EC50” value [3] is on record?
Answer: 31.8

Question: And the CC50 [1]?
Answer: 70 µM

Question: And the EC50 [2]?
Answer: 2.2 µM

Question: Which results are given for `c1ccc2c(c1)oc1ccccc12` [DIBENZOFURAN]?
Answer: CC50 [1]: > 100 µM; EC50 [2]: 58 µM

Question: For `CCn1c2ccccc2c2cnccc21`, which CC50 [1] is on record?
Answer: 29 µM

Question: What about the EC50 [2] of the same molecule?
Answer: 2 µM

Question: For `CCCCn1c2ccccc2c2cnccc21`, which CC50 [1] is on record?
Answer: 14 µM

Question: And the EC50 [2]?
Answer: 9.2 µM

Question: Which CC50 [1] does the source give for `c1ccc2c(c1)[nH]c1cccnc12` here?
Answer: > 100 µM

Question: And the EC50 [2]?
Answer: > 100 µM

Question: For `Cc1nccc2[nH]c3ccccc3c12`, which “Ratio CC50/EC50” value [3] is on record?
Answer: 16.7

Question: And the IC50 (HL-60)?
Answer: 15.3 µM

Question: And the CC50 [1]?
Answer: 9.7 µM

Question: What about the EC50 [2] of the same molecule?
Answer: 0.58 µM

Question: Which “Ratio CC50/EC50” value [3] does the source give for `Cc1cncc2c1[nH]c1ccccc12` here?
Answer: 38.2

Question: What about the CC50 [1] of the same molecule?
Answer: 21 µM

Question: And the EC50 [2]?
Answer: 0.55 µM

Question: For `CCN(CC)CCn1c2ccccc2c2cnccc21`, which CC50 [1] is on record?
Answer: 10 µM

Question: And the EC50 [2]?
Answer: 8.9 µM

Question: With `Cc1ccc2[nH]c3ccncc3c2c1` as the molecule, how does the “Ratio CC50/EC50” value [3] read?
Answer: 4

Question: What about the CC50 [1] of the same molecule?
Answer: 12 µM

Question: And the EC50 [2]?
Answer: 3 µM

Question: Which IC50 (HL-60) does the source give for `c1ccc2c(c1)[nH]c1ccncc12` here?
Answer: 11.4 µM

Question: What about the CC50 [1] of the same molecule?
Answer: 40 µM

Question: What about the EC50 [2] of the same molecule?
Answer: 2 µM
